Experiment: Toxicity liver stage against HepG2, at 10uM
Format: cell-based
Design: test concentration 10 uM, cell line HepG2-A16-CD81EGFP
Settings: human, HepG2-A16-CD81EGFP cells; read-out: INHIBITION
How it was run: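 Uninfected HepG2-A16-CD81EGFP cells, 3 × 10^3 per well, 1536-well, plated on prespotted compound at 10 μM final, parasite-free screening media added to match infected plates; puromycin 10 μM positive, DMSO 0.5% negative; run in parallel with 48 h PbLuc assay at 37 °C, 5% CO2; viability by CellTiter-Glo luminescence, normalized to controls.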

Row | SMILES | cytotoxicity at 10 µM
1 | CCn1cc(C(=O)Nc2ccccc2C(=O)OC)cn1 | -7.25%
2 | COC(=O)CC(c1cccc(OC(F)F)c1)c1oc(C)cc(=O)c1O (stereo not given) | -9.11%
3 | O=S(=O)(Cc1ccccc1Cl)N1CCC2(CC1)OCCS2 | 0.649%
4 | Cn1c(C(=O)NC2CC2)nc2c1CCN(c1ncccn1)C2 | -4.75%
5 | Cc1cccc(CN2C[C@@H](NC(=O)C3CCC3)[C@H]3COC[C@H]32)n1 | 4.83%
6 | O=C(c1ccnnc1)N1C[C@@H]2CN(c3ncccn3)C[C@@H]2C1 | 7.19%
7 | Cn1cc(CN2CCc3ncn(C)c3C2COCc2ccccc2)cn1 (stereo not given) | 9.19%
8 | CC(NC(=O)OC(C)(C)C)c1nnc(S(=O)(=O)Cc2ccccc2Cl)o1 (stereo not given) | 0.935%
9 | CCc1c(C)n(CCC#N)c2nc3ccccc3n2c1=O | 2.73%
10 | CC(C)n1[nH]c(=O)c2c1NC(=O)CSC2c1cccc(OCC(N)=O)c1 (stereo not given) | 8.46%
11 | CC1=Nc2c(c(O)nn2C(C)C)C(c2cnn(C)c2)S1 (stereo not given) | 10.8%
12 | Cn1c(C(F)(F)F)nn(CCNC(=O)c2cnc3ccccc3n2)c1=O | -20%
13 | CCN1CCN(C(=O)C(C)n2cc(Br)cn2)CC1 (stereo not given) | 6.39%
14 | CCS(=O)(=O)N1CCCCC1c1nc(CC(C)C)no1 (stereo not given) | 0.253%
15 | Cc1nn(C)c2c(N3CCN(C)CC3)nc(C3CC3)nc12 | -5.2%
16 | CCc1ccccc1NC(=O)c1cnn(C)c1C | -2.52%
17 | Cc1cc(NC2CC3(CCN(Cc4ncccc4F)C3)C2)ncn1 (stereo not given) | 0.0666%
18 | Cc1nccn1[C@@H]1CC[C@@H](NC(=O)CCOc2ccccc2)[C@H]1O | -12.7%
19 | Fc1ccccc1CN1CCC[C@H](Cn2nnc(-c3cccs3)n2)C1 | -0.152%
20 | CNc1cncc(C2CCCN2C(=O)CCn2ccnc2C(C)C)n1 (stereo not given) | 3.36%
21 | Cc1nc(Nc2nnc(C)s2)cc(C2CCCN2C)n1 (stereo not given) | 8.67%
22 | CC(=O)N1CCCC1c1nccc(C)n1 (stereo not given) | 1.31%

Row | SMILES | cytotoxicity at 10 µM
23 | CS(=O)(=O)N1CC2(CCN(CC3CC3)C2)Cc2ccccc21 (stereo not given) | -1.93%
24 | O=C(c1ccc(Cl)s1)N1CCC2(CNS(=O)(=O)c3cnccc3O2)C1 (stereo not given) | 15.5%
25 | CC(C)(C)OC(=O)N1CCCN(c2nnc(Br)s2)CC1 | 10.5%
26 | CN(CCOc1cccc(F)c1)CC(=O)Nc1ccncc1 | 9.16%
27 | CC(c1ccco1)N(C(=O)CNc1ccc(C#N)cc1)C1CC1 (stereo not given) | 7.79%
28 | COc1ccncc1NCc1cscn1 | 6.44%
29 | Cc1ccccc1C(C)NC(=O)CN1CCN(Cc2ccc(Cl)s2)CC1 (stereo not given) | 10.8%
30 | CC(=O)N1CCC(C(=O)N(CC(F)F)c2cccc(Cl)c2)CC1 | 5.71%
31 | COc1ccc(-c2nnc(C(C)N3CCOC(C)(C)C3)o2)cc1 (stereo not given) | 2.62%
32 | CCCN(CC1CC1)C(=O)Nc1ccc(N2CCSCC2)cc1C | 3.05%
33 | CCOCCOC(C)C(=O)NCc1ccc(N2CCCCC2)cc1 (stereo not given) | 11.6%
34 | O=C(CC1=CCCCC1)NCc1ccnc(OC2CCOCC2)c1 | -0.103%
35 | CCOC(=O)NCCC(=O)NCc1ccnc(Oc2ccc(F)cc2)c1 | 6.74%
36 | COc1ncccc1CNCc1c(C(C)C)nn(C)c1Cl | -3.74%
37 | O=C(CN1CCCCCC1=O)NCC1CCN(c2ccccc2)C1 (stereo not given) | -6.5%
38 | COc1cc(NC(=O)NC(C2CC2)C2CC2)ccc1N1CCOC1=O | 4.63%
39 | CCn1cc(NC(=O)C2CCN(Cc3ccccc3)CC2)cn1 | 2.41%
40 | Cc1cnc(CN(C)C2CCN(Cc3sc(C)nc3C)C2)o1 (stereo not given) | 3.45%
41 | O=C(Nc1nncs1)NC1CCCc2c1cnn2CCO (stereo not given) | -17.2%
42 | CCc1noc(C(C)N(C)CC(=O)Nc2ccccc2Cl)n1 (stereo not given) | -0.0195%
43 | COc1ccc(COCC(=O)NC2CCc3nc(C)cn3C2)cc1 (stereo not given) | 1.6%
44 | CSC(C)(C)CNC(=O)NC(c1nnc2n1CCC2)C(C)C (stereo not given) | -19.9%

Row | SMILES | cytotoxicity at 10 µM
45 | CCNC(=O)CN(CC)C(=O)c1cc(-c2cccc(Cl)c2)no1 | -9.88%
46 | CCc1ncc2c(n1)CN(C(C)C(=O)N1CCOCC1)CC2 (stereo not given) | -8.52%
47 | COCCN1CCC(Nc2ccc(C#N)cc2F)CC1 | -3.68%
48 | COc1cc(I)c(Cl)cc1C(=O)N(C)CC(=O)NC(C)(C)C | 15.4%
49 | CN(Cc1nnc(C2CC2)n1C)S(=O)(=O)c1ccccc1F | 16.8%
50 | C[C@H](CCO)NS(=O)(=O)c1ccc(Br)cn1 | -8.63%
51 | Cn1ccc(C(=O)NCc2ccccc2Cn2ccnc2)cc1=O | 9.42%
52 | CNC(=O)CN1CCC(NC(=O)CC(C)CCc2ccccc2)CC1 (stereo not given) | 8.47%
53 | CCCC(C)NC(=O)CCN1C(=O)CCc2cc(F)ccc21 (stereo not given) | 8.17%
54 | Cc1nc(C2CCCN2C(=O)COCCOc2ccccc2)no1 (stereo not given) | -5.82%
55 | Cc1nc(CN2CCC(N(C)Cc3noc(C(C)C)n3)C2)cs1 (stereo not given) | -14.1%
56 | COc1ccccc1CC(=O)NCCCN1CCCC1C(=O)N(C)C (stereo not given) | -13%
57 | O=C(CN(Cc1cccnc1)CC1CCCO1)Nc1ccc(F)cc1 (stereo not given) | -10.7%
58 | CC(C)NC(=O)c1noc2c1CN(Cc1cnn(C)c1)CC2 | 6.59%
59 | c1cnc(N2CCO[C@H]3[C@H](OCc4cccnc4)CC[C@@H]32)nc1 | -5.05%
60 | Cc1noc(C)c1CN1CC[C@H]2C[C@@H](c3ccncn3)O[C@@H]2C1 | -3.04%
61 | CCc1noc(CN(CCc2ccccc2)C2CCN(C)CC2)n1 | 0.15%
62 | O=C(CN1CCOC(c2ccc(Cl)c(Cl)c2)C1)NCc1ccco1 (stereo not given) | -7.31%
63 | Cc1nc(-c2cccnc2)ncc1C(=O)N1CCCC(N(C)C)CC1 (stereo not given) | 9.81%
64 | Cc1ccc(C(C(=O)NCCN2CCCCCC2)N(C)C)cc1 (stereo not given) | -3.12%
65 | Cc1nnc(SCCCNC(=O)Nc2ccc3c(c2)OCO3)s1 | 7.28%
66 | O=C(NCCCOC1CCCCC1)C1NCCc2[nH]cnc21 (stereo not given) | 4.68%

Row | SMILES | cytotoxicity at 10 µM
67 | O=C(c1cc(Cl)ccc1OC1CCN(C2CCCC2)CC1)N1CC(O)C1 | -16.2%
68 | Cc1cc(C(=O)N[C@H]2Cc3ccccc3[C@@H]2N)c(=O)[nH]c1C | 11.2%
69 | CCc1cn[nH]c1C1CCN(C(=O)c2cccc(O)c2C)CC1 | 2.28%
70 | Cc1noc(C)c1C(=O)N1CCCC(c2nccn2Cc2cscn2)C1 (stereo not given) | 2.11%
71 | Cc1nn(C)c(C)c1CN(C)C(C(=O)O)c1ccc(F)cc1F (stereo not given) | 8.42%
72 | CC(=O)N1CCc2c(nc(N(C)C)nc2N(C)CCCC2CCCO2)C1 (stereo not given) | 7.92%
73 | O=C(O)[C@@H]1CN(CC2CCC2)C[C@H]1c1ccc(F)cc1 | -3.62%
74 | CN1CCN(Cc2ccccc2Cl)CC12CCC(=O)N(CC1CC1)CC2 (stereo not given) | -3.94%
75 | CN(Cc1nnc(C2CC2)n1C)C1CCN(Cc2nccn2C)C1 (stereo not given) | -8.22%
76 | Cc1cnn(C2CCCN(C(=O)CCCc3ccccn3)C2)c1 (stereo not given) | -11.2%
77 | CC(NC(=O)c1cccs1)C(=O)NCc1ccccn1 (stereo not given) | -12.3%
78 | O=C(NCCCN1CCCCCC1=O)c1n[nH]c(=O)c2ccccc12 | -12.3%
79 | CN(C)c1ccc(C(=O)N2CCN(CC(C)(C)O)CC2)nn1 | -13.3%
80 | Cc1ccc(OCCC(=O)N2CCOCC2c2ncon2)cc1C (stereo not given) | -11.9%
81 | CN1N=C(C(=O)N2CCCC(n3ccnc3)C2)CCC1=O (stereo not given) | -13.2%
82 | CN(Cc1ccccc1)CC(O)Cn1cnc2c(cnn2C)c1=O (stereo not given) | 1.53%
83 | CC(C)c1nn(C)c(N2CCOCC2)c1CNCCS(C)(=O)=O | -8.36%
84 | c1cnn(CC2CCCCN2Cc2cn3ccsc3n2)c1 (stereo not given) | -7.08%
85 | COc1cccc(COCC(=O)N2CCC(CC(N)=O)CC2)c1 | -4.56%
86 | CCn1c(CN2CCN(CC(N)=O)CC2)nc2c(F)cccc21 | -9.88%
87 | CCOc1ccc(C#N)cc1NCC(=O)Nc1cc(F)ccc1F | -9.47%
88 | CNC(=O)[C@@H]1CN(C(=O)C(C)C)C[C@H]1c1ccnc(N2CCCC2)n1 | 0.791%

Row | SMILES | cytotoxicity at 10 µM
89 | CNC(=O)N1Cc2cc(F)ccc2C2(CCN(C)CC2)C1 | 0.595%
90 | COc1ccc(-c2cnc(N(C)C)nc2C2CNCCO2)cc1 (stereo not given) | -1.4%
91 | O=C(O)c1c(-c2ccoc2)ncc2c1CCN(C1CCOC1)C2 (stereo not given) | 17%
92 | CCc1ccc(CN2CCC3(CC2)NC(=O)CC3c2ccncc2)o1 (stereo not given) | 1.83%
93 | CN1CCO[C@@H]2CN(S(=O)(=O)c3ccccc3F)CC[C@@H]2C1 | 1.35%
94 | CCCS(=O)(=O)N1CCC2(CN(c3cnn(C)c3)C(=O)CN2C)C1 (stereo not given) | -10.7%
95 | c1ccc(CN2CCc3nnc(COc4ccccn4)n3CC2)nc1 | -2.1%
96 | Cc1noc(C)c1CN1CCC2(CC1)CC(Oc1cccnc1)CO2 (stereo not given) | 17.8%
97 | CN(C)C(=O)COC1COC2(CCN(c3cnccn3)CC2)C1 (stereo not given) | -6.29%
98 | CN(C)Cc1cc(=O)n2c(n1)CN(S(=O)(=O)C1CC1)CCC2 | 4.53%
99 | OCCN1CC2(CCN(c3ccccc3)C2)C1 | 0.234%
100 | O=C1N(CC2CC2)CCC12CCN(CC1CC1)CC2 | 7.07%
101 | CN(C)CCN1CCCC12CCCN(Cc1ccoc1)C2 (stereo not given) | 7.88%
102 | CS(=O)(=O)N1C[C@H]2CCCN(Cc3ccsc3)[C@H]2C1 | 6.43%
103 | O=C(NCc1ccco1)[C@H]1C[C@@H]2CCN(c3ccncn3)C[C@@H]2O1 | -9.58%
104 | CC(C)Nc1nc2c(c(N(C)C)n1)CCN(Cc1nccn1C)CC2 | 1.35%
105 | O=C(NCc1cccc(Cl)c1)C1=NOC2(CCNC2)C1 (stereo not given) | -0.0606%
106 | CC1c2ncc(COCC3CC3)n2CCN1C (stereo not given) | 7.83%
107 | O=C1[C@@H]2CCN(Cc3ccoc3)C[C@@H]2OCCN1c1ccccc1 | -0.928%
108 | Cc1oncc1C(=O)N1C[C@H]2CCCC(N(C)Cc3cccs3)[C@H]2C1 (stereo not given in full) | 18.8%
109 | CCn1cc(CN2C[C@@H]3CC[C@H]2CN(C(=O)c2ccncc2)C3)cn1 | 10.2%
110 | Cc1[nH]ccc1C(=O)N1C[C@@H]2CC[C@H]1CN(S(=O)(=O)N(C)C)C2 | 11.8%
